Measurements: ChEMBL document CHEMBL4364341, “Radiosensitization of Head and Neck Squamous Cell Carcinoma (HNSCC) by a Podophyllotoxin” (ACS Med Chem Lett, 2019)
Calls of active or inactive are those of the source. The rule behind the calls is not given here.

Legend:
FaDu [1] = test: Antiproliferative activity against human FADU cells assessed as fractional inhibition at 0.005 uM after 6 days in absence of irradiation by MTT assay; assay type: functional
Outline: (§1)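 FaDu or SCC-25 cells were grown in DMEM with 10% FBS at 37 °C and 5% CO2. They were seeded at 1000 cells/well in 96-well plates for 24 h, then dosed with compound (fresh DMSO stock diluted in medium) or vehicle. After 1 h, X-rays were given with a sliding 5 mm lead shield, so one plate held 0, 2.5, 5 and 10 Gy columns. After 6 days, MTT (0.5 mg/mL, 45 min) was added, then DMSO, and A570 was read. Values were normalised to the unirradiated vehicle control. Fractional inhibition = 1 − surviving fraction.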

SCC-25 [2] = test: Selectivity ratio of IC50 for antiproliferative activity against human SCC25 cells assessed as reduction in colony formation unit to IC50 for antiproliferative activity against human SCC25 cells assessed as reduction in colony formation unit followed by irradiation with 5 Gy IR; assay type: functional
FaDu [3] = test: Selectivity ratio of IC50 for antiproliferative activity against human FADU cells assessed as reduction in colony formation unit to IC50 for antiproliferative activity against human FADU cells assessed as reduction in colony formation unit followed by irradiation with 5 Gy IR; assay type: functional
SCC-25 [4] = test: Antiproliferative activity against human SCC25 cells assessed as reduction in cell viability at 1 uM after 6 days by MTT assay relative to control; assay type: functional, cell-based; outline: as §1
SCC-25 [5] = test: Synergistic induction of cell cycle arrest in human SCC25 cells assessed as decrease in accumulation at S phase at 0.5 uM followed irradiation with 5Gy IR incubated for 24 hrs by propidium iodide staining based flow cytometry; assay type: functional
Outline: (§2)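 FaDu or SCC-25 cells, untreated, given 5 Gy IR, drug, or drug plus 5 Gy. Cell-cycle distribution by propidium iodide staining and flow cytometry at 6 h and 24 h after treatment. G0/G1, S and G2/M fractions compared with control by t test.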

FaDu [6] = test: Synergistic antiproliferative activity against human FADU cells assessed as fractional inhibition at 0.05 uM preincubated for 1 hr followed by irradiation with 10 Gy IR and measured after 6 days by MTT assay (reference value: 0.388); assay type: functional; outline: as §1
FaDu [7] = test: Synergistic antiproliferative activity against human FADU cells assessed as fractional inhibition at 0.5 uM preincubated for 1 hr followed by irradiation with 10 Gy IR and measured after 6 days by MTT assay (reference value: 0.388); assay type: functional; outline: as §1
FaDu [8] = test: Synergistic antiproliferative activity against human FADU cells assessed as fractional inhibition at 5 uM preincubated for 1 hr followed by irradiation with 10 Gy IR and measured after 6 days by MTT assay (reference value: 0.388); assay type: functional; outline: as §1
FaDu [9] = test: Synergistic antiproliferative activity against human FADU cells assessed as combination index at 0.05 uM preincubated for 1 hr followed by irradiation with 2.5 Gy IR and measured after 6 days by MTT assay; assay type: functional
Outline: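 Combination index was calculated by the Chou–Talalay median-effect method from the 6-day MTT viability data of the single-plate compound/X-ray (2.5, 5, 10 Gy) design. CI < 1 denotes synergy, CI = 1 additivity and CI > 1 antagonism.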

SCC-25 [10] = test: Synergistic antiproliferative activity against human SCC25 cells assessed as fractional inhibition at 0.005 uM preincubated for 1 hr followed by irradiation with 2.5 Gy IR and measured after 6 days by MTT assay (reference value: 0.011); assay type: functional
Outline: (§3)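 SCC-25 cells seeded 1000/well in 96-well plates in DMEM/10% FBS and left 24 h. Drug or vehicle added, then after 1 h X-irradiated to 2.5, 5 or 10 Gy on one plate using a shifted lead shield. Plates incubated 6 days, then MTT (0.5 mg/mL, 45 min), DMSO solubilisation, absorbance at 570 nm. Fractional inhibition = 1 − fraction of surviving cells.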

SCC-25 [11] = test: Synergistic antiproliferative activity against human SCC25 cells assessed as fractional inhibition at 5 uM preincubated for 1 hr followed by irradiation with 2.5 Gy IR and measured after 6 days by MTT assay (reference value: 0.011); assay type: functional; outline: as §3
SCC-25 [12] = test: Synergistic antiproliferative activity against human SCC25 cells assessed as fractional inhibition at 0.005 uM preincubated for 1 hr followed by irradiation with 5 Gy IR and measured after 6 days by MTT assay (reference value: 0.133); assay type: functional; outline: as §3
SCC-25 [13] = test: Synergistic antiproliferative activity against human SCC25 cells assessed as combination index at 0.05 uM preincubated for 1 hr followed by irradiation with 2.5 Gy IR and measured after 6 days by MTT assay; assay type: functional
Outline: (§4)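 SCC-25 cells grown in DMEM with 10% FBS at 37 °C, 5% CO2, seeded 1000 cells/well in 96-well plates and left 24 h. Drug in DMSO, diluted in complete medium, added 1 h before X-irradiation. A movable 5 mm lead shield gave 0, 2.5, 5 or 10 Gy on one plate. After 6 days, MTT readout at 570 nm. Combination index by Chou–Talalay from viability data.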

SCC-25 [14] = test: Synergistic antiproliferative activity against human SCC25 cells assessed as combination index at 5 uM preincubated for 1 hr followed by irradiation with 2.5 Gy IR and measured after 6 days by MTT assay; assay type: functional; outline: as §4
SCC-25 [15] = test: Synergistic antiproliferative activity against human SCC25 cells assessed as combination index at 0.005 uM preincubated for 1 hr followed by irradiation with 5 Gy IR and measured after 6 days by MTT assay; assay type: functional; outline: as §4
SCC-25 [16] = test: Synergistic antiproliferative activity against human SCC25 cells assessed as combination index at 5 uM preincubated for 1 hr followed by irradiation with 10 Gy IR and measured after 6 days by MTT assay; assay type: functional; outline: as §4
FaDu [17] = test: Synergistic induction of cell cycle arrest in human FADU cells assessed as decrease in accumulation at S phase at 0.5 uM followed irradiation with 5Gy IR incubated for 24 hrs by propidium iodide staining based flow cytometry; assay type: functional; outline: as §2
FaDu [18] = test: Inhibition of cell migration in human FADU cells at 0.5 uM incubated for 12 and 24 hrs by microscopic analysis; assay type: functional, cell-based
Outline: (§5)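 Scratch assay: 10^5 cells/well were grown to confluence in 12-well plates, with mitomycin C to block proliferation. Cells were treated with compound for 24 h, with or without 5 Gy IR, then scratched with a pipette tip, washed with PBS and given fresh medium. Imaging was at 0, 6, 12 and 24 h. % migration = gap decrease relative to the 0 h gap.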

SCC-25 [19] = test: Inhibition of cell migration in human SCC25 cells at 0.5 uM incubated for 12 and 24 hrs by microscopic analysis; assay type: functional, cell-based; outline: as §5
FaDu [20] = test: Induction of cell cycle arrest in human FADU cells assessed as decrease in cyclin B1 at 0.5 uM incubated for 48 hrs by immunoblot analysis; assay type: functional, cell-based
Outline: (§6)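 FaDu cells received compound at 0.5 μM, 5 Gy IR, or both. After 48 h, lysates were immunoblotted for NRF2, cyclin B1, CDK1, Bax and Bcl-2. Membranes were then stripped and reprobed for β-actin as the loading control.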

FaDu [21] = test: Induction of cell cycle arrest in human FADU cells assessed as decrease in CDK1 at 0.5 uM incubated for 48 hrs by immunoblot analysis; assay type: functional, cell-based; outline: as §6
FaDu [22] = test: Inhibition of colony formation in human FADU cells incubated for 10 to 14 days by crystal violet staining based assay; assay type: functional, cell-based
SCC-25 [23] = test: Synergistic induction of apoptosis in human SCC25 cells assessed as increase in caspase at 0.5 uM followed by irradiation with 5 Gy IR incubated for 48 hrs by luminescence based analysis; assay type: functional, cell-based

COc1ccc2c(c1)N(CCO)C1=C(C(=O)OC1)C2c1ccccc1 (stereo not drawn)
fractional inhibitory concentration index (FICI) (FaDu [1]): 0.145
Ratio IC50 (SCC-25 [2]): 2
Ratio IC50 (FaDu [3]): 13
inhibition (SCC-25 [4]): inactive
Activity (SCC-25 [5]): Active
fractional inhibitory concentration index (FICI) (FaDu [6]): 0.452
fractional inhibitory concentration index (FICI) (FaDu [7]): 0.613
fractional inhibitory concentration index (FICI) (FaDu [8]): 0.681
CI (FaDu [9]): 0.234
fractional inhibitory concentration index (FICI) (SCC-25 [10]): 0.015
fractional inhibitory concentration index (FICI) (SCC-25 [11]): 0.531
fractional inhibitory concentration index (FICI) (SCC-25 [12]): 0.157
CI (SCC-25 [13]): 0.835
CI (SCC-25 [14]): 1.244
CI (SCC-25 [15]): 0.801
CI (SCC-25 [16]): 1.017
Activity (FaDu [17]): Active
inhibition (FaDu [18]): inactive
inhibition (SCC-25 [19]): inactive
Activity (FaDu [20]): Active
Activity (FaDu [21]): Active
IC50 (FaDu [22]): 6.5 µM
Activity (SCC-25 [23]): Active
